Laboratory results taken from ChEMBL document CHEMBL1153783, “Synthesis and vasodilatory activity of some amide derivatives of 6-(4-carboxymethyloxyphenyl)-4,5-dihydro-3(2H)-pyridazinone” (Eur J Med Chem, 2009).

Legend:
Aorta [1] = assay: Vasodilatory activity in Wistar rat thoracic aortic ring assessed as inhibition of phenylephrine-induced contraction at 10 uM treated after phenylephrine challenge; format: functional
How it was run: (§1)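 Thoracic aortic rings were taken from Wistar rats of either sex (300–400 g) and held in PSS at 37 °C under O2/CO2 (95:5), equilibrated ≥90 min. Rings were precontracted with 10^-6 M phenylephrine, then given cumulative additions of 10^-8 to 10^-5 M at 30 min intervals, one compound per ring. Relaxation was read as % of initial contraction. A sigmoidal fit gave pD2 and Emax, reported as mean ± SEM of 4 or 8 experiments.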

Aorta [2] = assay: Vasodilatory activity in Wistar rat thoracic aortic ring assessed as inhibition of phenylephrine-induced contraction treated after phenylephrine challenge; format: functional, tissue-based; settings: for IC50: Rattus norvegicus, Wistar, Aorta; how it was run: as §1
Aorta [3] = assay: Ratio of SK&F-93741 IC50 to compound IC50 for inhibition of phenylephrine-induced contraction in Wistar rat thoracic aortic ring; format: functional
Aorta [4] = assay: Ratio of hydralazine IC50 to compound IC50 for inhibition of phenylephrine-induced contraction in Wistar rat thoracic aortic ring; format: functional

Structure (SMILES)	Emax at 10 µM (Aorta [1]) [%]	pD2 (Aorta [2])	IC50 (Aorta [2]) [nM]	Ratio IC50 (Aorta [3])	Ratio IC50 (Aorta [4])
O=C1CCC(c2ccc(OCC(=O)n3ccnc3)cc2)=NN1	3.7	–	–	–	–
CC1CC(=O)NN=C1c1ccc(OCC(=O)n2ccnc2)cc1 (stereo not drawn)	32	–	–	–	–
CN1CCN(C(=O)COc2ccc(C3=NNC(=O)CC3)cc2)CC1	23.9	–	–	–	–
O=C1CCC(c2ccc(OCC(=O)N3CCCCC3)cc2)=NN1	61.6	5.9	910	–	–
O=C(COc1ccc(C2=NN(c3ccccc3)C(=O)CC2)cc1)N1CCCCC1	16.2	–	–	–	–
CC1CC(=O)NN=C1c1ccc(OCC(=O)N2CCCCC2)cc1 (stereo not drawn)	29.8	–	–	–	–
O=C1CCC(c2ccc(OCC(=O)N3CCOCC3)cc2)=NN1	41.8	–	–	–	–
CC1CC(=O)NN=C1c1ccc(OCC(=O)N2CCOCC2)cc1 (stereo not drawn)	17.6	–	–	–	–
O=C1CCC(c2ccc(OCC(=O)N3CCCC3)cc2)=NN1	52.2	5.9	1020	–	–
O=C(COc1ccc(C2=NN(c3ccc(F)cc3)C(=O)CC2)cc1)N1CCCC1	61.8	7.2	51	1.7	4.5
CC1CC(=O)NN=C1c1ccc(OCC(=O)N2CCCC2)cc1 (stereo not drawn)	21.7	–	–	–	–
CC(=O)Nc1ccc(C2=NNC(=O)CC2C)cc1 (stereo not drawn)	61.1	7	–	–	–
NNc1nncc2ccccc12 [HYDRALAZINE]	55	6.6	–	–	–
